# Measured values gathered from unrelated publications.
# Compare with care: the assays were run in different laboratories.
# Organism: Klebsiella pneumoniae
# Effect on: microbial growth
Structure (SMILES),test,system,MIC
Cc1c(NN=C(C#N)C2=NC(=O)CS2)c(=O)n(-c2ccccc2)n1C,broth dilution,,0.98 µg/mL
CN[C@@H]1[C@H](O)[C@H](NC)[C@H]2O[C@@]3(O)C(=O)C[C@@H](C)O[C@H]3O[C@@H]2[C@H]1O,broth dilution,ATCC33495,> 200 µg/mL
COC(=O)c1cc(-c2cccc(NC(=O)Nc3ccccc3C)c2)on1,broth dilution,BAA1705,> 64 µg/mL
Fc1c(F)c(F)c(F)c(F)c1F,,ATCC13883,> 250 µg/mL
COC(=O)c1cc(-c2ccc(OC)c(NC(=O)Nc3ccc(Cl)c(Cl)c3)c2)on1,broth dilution,BAA1705,> 64 µg/mL
CCCCCCC#Cc1cncc(-c2nnc(SCc3cc([N+](=O)[O-])cc([N+](=O)[O-])c3)n2C)c1,,,≥ 20 µg/mL
COC(=O)c1cc(-c2cccc(NC(=O)Nc3cccc(C#N)c3)c2)on1,broth dilution,BAA1705,> 64 µg/mL
CCCCCCC#Cc1cncc(-c2nnc(Sc3ccc([N+](=O)[O-])cc3[N+](=O)[O-])n2C)c1,,,≥ 20 µg/mL
Fc1c(F)c(F)c(-c2c(F)c(F)c(F)c(F)c2F)c(F)c1F,,ATCC13883,> 250 µg/mL
CCCCCCCCCC(=O)N[C@@H](Cc1c[nH]c2ccccc12)C(=O)N[C@H](CC(N)=O)C(=O)N[C@@H](CC(=O)O)C(=O)N[C@@H]1C(=O)NCC(=O)N[C@@H](CCCN)C(=O)N[C@@H](CC(=O)O)C(=O)N[C@H](C)C(=O)N[C@@H](CC(=O)O)C(=O)NCC(=O)N[C@H](CO)C(=O)N[C@@H]([C@H](C)CC(=O)O)C(=O)N[C@@H](CC(=O)c2ccccc2N)C(=O)O[C@@H]1C,broth dilution,ATCC10031,> 64 µg/mL
